According to paper PMC10053325 (Cell chemical biology, 2020):
Substitutions are numbered along the chain they refer to.

Tests used:
[1] = biological target: T1, SMAD4^R361H-SMAD3 PPI (Homo sapiens, UniProt Q13485, R361H); test: TR-FRET assay for SMAD4^R361H/SMAD3 PPI in HEK293T cell lysate; format: binding; details: primary screening, compounds 20 μM
Target sequence in this assay (P84022 whole entry partner, one chain of several): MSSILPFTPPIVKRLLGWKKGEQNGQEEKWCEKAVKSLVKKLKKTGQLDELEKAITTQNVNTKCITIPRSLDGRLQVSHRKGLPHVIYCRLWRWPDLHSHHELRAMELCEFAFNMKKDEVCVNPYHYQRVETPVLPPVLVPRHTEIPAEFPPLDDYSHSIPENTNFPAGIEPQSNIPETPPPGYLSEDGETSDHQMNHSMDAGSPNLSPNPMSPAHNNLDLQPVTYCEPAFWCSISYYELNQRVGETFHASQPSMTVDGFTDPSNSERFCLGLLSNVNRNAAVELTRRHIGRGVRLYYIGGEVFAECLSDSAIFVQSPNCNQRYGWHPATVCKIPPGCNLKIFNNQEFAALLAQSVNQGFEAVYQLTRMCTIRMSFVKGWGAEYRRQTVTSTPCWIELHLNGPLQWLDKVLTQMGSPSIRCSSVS

[2] = tested on: isogenic HCT116 R361H cells; test: Colony formation assay; format: cell-based, human; details: TGF-β 10 ng/mL, Ro-31-8220 1 μM, Go-6983 10 μM, 15-day treatment
How it was run: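 Single-cell suspensions seeded at 1,000 to 2,000 cells/well in 6-well plates, treated next day with TGF-β, test compound, or the combination. Agent-containing medium renewed every 3 days for 15 days. Colonies stained with crystal violet and colony area quantified from images. Mean ± SD, three independent experiments; Student's t-test.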

[3] = biological target: SMAD4^D351H/SMAD3 PPI (Homo sapiens, UniProt Q13485, D351H); test: GST pull-down assay of GST-SMAD4-D351H with VF-SMAD3 in cell lysate; format: binding; details: versus DMSO control
Sequence of SMAD4^D351H/SMAD3 PPI (Q13485 whole entry D351H): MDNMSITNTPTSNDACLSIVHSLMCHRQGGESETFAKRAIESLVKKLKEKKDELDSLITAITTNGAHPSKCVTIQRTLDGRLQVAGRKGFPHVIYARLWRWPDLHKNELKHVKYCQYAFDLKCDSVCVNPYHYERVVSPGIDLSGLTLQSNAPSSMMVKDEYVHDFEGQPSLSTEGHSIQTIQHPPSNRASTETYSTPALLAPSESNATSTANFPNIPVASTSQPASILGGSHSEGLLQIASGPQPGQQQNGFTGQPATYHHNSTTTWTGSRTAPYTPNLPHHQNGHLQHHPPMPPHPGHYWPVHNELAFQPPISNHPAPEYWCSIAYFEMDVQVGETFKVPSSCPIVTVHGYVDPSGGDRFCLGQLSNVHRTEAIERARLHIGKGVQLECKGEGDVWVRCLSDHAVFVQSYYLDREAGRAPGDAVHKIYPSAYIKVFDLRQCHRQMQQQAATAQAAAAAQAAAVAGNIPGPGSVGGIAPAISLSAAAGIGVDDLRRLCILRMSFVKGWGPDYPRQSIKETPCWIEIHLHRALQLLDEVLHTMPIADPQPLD
Sequence of SMAD4^D351H/SMAD3 PPI (P84022 whole entry partner): as the sequence (P84022 whole entry partner, one chain of several) above
How it was run: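 HEK293T cells co-transfected with Venus-flag-SMAD3 and mutant GST-SMAD4 and lysed after 48 h in 0.5% Triton X-100 buffer (20 mM Tris-HCl, 150 mM NaCl, 5% glycerol, 2 mM EDTA). Lysate incubated with test compound 3 h rotating at 4°C, then glutathione beads 2 h at 4°C. Beads washed three times, boiled in SDS buffer, and bound SMAD3 detected by western blot.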

[4] = biological target: SMAD4^R361H interaction with R-SMADs (Homo sapiens, UniProt Q13485, R361H); test: R-SMADs selectivity profiling by TR-FRET; format: binding; details: dose-response AUC; SMAD1/2/3/5/8
Sequence of SMAD4^R361H interaction with R-SMADs (P84022 whole entry partner, one chain of several): as above

[5] = biological target: T2, SMAD4^R361H (Homo sapiens, UniProt Q13485, R361H); test: Cycloheximide; format: cell-based; details: RCM-1 cells, CHX chase
T2 sequence (Q13485 1-552 R361H): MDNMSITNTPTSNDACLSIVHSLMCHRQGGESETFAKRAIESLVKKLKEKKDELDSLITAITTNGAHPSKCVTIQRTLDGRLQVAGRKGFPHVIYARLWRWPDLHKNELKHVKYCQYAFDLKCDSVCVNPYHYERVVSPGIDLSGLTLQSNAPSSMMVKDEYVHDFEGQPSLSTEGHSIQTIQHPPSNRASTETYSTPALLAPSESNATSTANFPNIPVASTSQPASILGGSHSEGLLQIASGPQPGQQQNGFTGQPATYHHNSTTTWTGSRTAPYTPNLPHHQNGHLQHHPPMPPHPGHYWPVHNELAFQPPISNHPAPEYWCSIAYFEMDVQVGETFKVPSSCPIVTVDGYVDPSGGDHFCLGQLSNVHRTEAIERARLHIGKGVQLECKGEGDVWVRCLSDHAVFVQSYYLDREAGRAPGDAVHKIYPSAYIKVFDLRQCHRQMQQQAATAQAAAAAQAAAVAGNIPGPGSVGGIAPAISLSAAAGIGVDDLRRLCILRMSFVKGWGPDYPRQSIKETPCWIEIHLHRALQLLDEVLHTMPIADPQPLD
How it was run: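 RCM-1 cells grown 24 h in 24-well plates, then given 100 μg/mL cycloheximide with test compound or DMSO. At each time point cells scraped into 2X SDS sample buffer and boiled 5 min. Run on 10% SDS-PAGE and blotted with anti-SMAD4; SMAD4 densitometry normalized to β-actin. Performed three times.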

[6] = tested on: SMAD4/SMAD3 transcriptional activity (SBE-luc); test: SBE-driven luciferase reporter assay; format: cell-based, human; details: isogenic HCT116 R361H cells pre-treated with compound
How it was run: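 […] cells in 6-well plates co-transfected with SBE4-Luc (1 μg) and Renilla (0.1 μg) plasmids. After 24 h, cells pretreated 6 h with test compound, then stimulated with TGF-β for 18 h. Dual-Glo read-out as Firefly/Renilla ratio, expressed as TGF-β-induced fold-of-change; assays repeated three times.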

[7] = biological target: T1, SMAD4^R361H-SMAD3 PPI; test: Endogenous co-immunoprecipitation of SMAD4 complex in RCM-1 cells; format: cell-based; details: 10 μM for 8 h, endogenous proteins
How it was run: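 RCM-1 cells in 100 mm dishes exposed to 10 μM test compound or DMSO for 8 h, then lysed in PBS by sonication. About 1.5 mg total protein per IP incubated with antibody overnight at 4 °C, then with protein […] agarose beads 4 h at 4 °C. Beads washed four times in PBS; eluates probed for SMAD3 by western blot.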
Target sequence in this assay (P84022 2-425 partner limits assumed, one chain of several): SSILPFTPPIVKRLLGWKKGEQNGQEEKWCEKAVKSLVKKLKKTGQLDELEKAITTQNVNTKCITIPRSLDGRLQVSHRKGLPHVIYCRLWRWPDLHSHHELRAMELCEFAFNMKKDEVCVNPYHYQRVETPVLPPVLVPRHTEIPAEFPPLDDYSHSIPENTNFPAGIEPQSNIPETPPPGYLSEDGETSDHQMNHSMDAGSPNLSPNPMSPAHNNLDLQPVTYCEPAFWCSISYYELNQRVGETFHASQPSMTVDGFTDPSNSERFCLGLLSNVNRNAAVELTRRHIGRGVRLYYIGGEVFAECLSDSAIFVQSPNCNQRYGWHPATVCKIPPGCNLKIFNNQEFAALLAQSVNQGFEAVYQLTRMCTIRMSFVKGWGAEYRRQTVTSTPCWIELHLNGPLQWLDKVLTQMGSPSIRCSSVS

[8] = tested on: isogenic HCT116 cells (SMAD4 WT, null, R361H); test: Cell viability assay; format: cell-based, human
How it was run: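 Isogenic HCT116 WT, SMAD4-null and R361H cells given TGF-β (10 ng/mL), test compound, or both; vehicle/DMSO controls. CellTiter-Blue added and incubated at 37°C. Fluorescence read at Ex 545/Em 615 nm, medium-only blank subtracted, normalized to untreated controls (% C). Mean ± SD of three independent experiments; Student's t-test.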

[9] = biological target: T3, SMAD4 WT (Homo sapiens, UniProt Q13485); test: Cellular thermal shift assay; format: cell-based; details: HCT116 cells, 10 μM for 8 h, compared with the DMSO control
T3 sequence (Q13485 1-552): T2 sequence (Q13485 1-552 R361H) with H361R
How it was run: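 Cells at 60% confluency in 100 mm dishes given 10 μM test compound for 8 h. Pellets in PBS aliquoted and heated at 45~65 °C for 3 min, lysed by three liquid nitrogen/25 °C freeze-thaw cycles, spun 20,000g for 20 min at 4 °C. Soluble SMAD protein western-blotted with actin loading control. Thermal curves from densitometry; mean ± SD, three independent experiments.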

[10] = tested on: isogenic HCT116 cells (SMAD4 R361H, null); test: Western blot of TGF-β-induced p15, p21, N-cadherin and Vimentin proteins; format: cell-based, human; details: R361H mutant cells, TGF-β 10 ng/mL, compound 1 μM
How it was run: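 Isogenic HCT116 SMAD4-null or R361H cells treated with TGF-β (10 ng/mL) and/or test compound (1 μM). Lysates run on 10% SDS-PAGE and transferred to nitrocellulose (100 V, 2 h, 4°C). Membranes blocked 1 h in 5% milk/TBST, probed overnight at 4°C, and developed by chemiluminescence. Representative of three independent experiments.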

[11] = tested on: isogenic HCT116 R361H cells; test: Transcriptome profiling; format: cell-based, human; details: TGF-β 10 ng/mL, compound 1 μM
[12] = tested on: isogenic HCT116 R361H cells; test: Flow cytometry-based cell-cycle analysis; parameters: species or system human; details: TGF-β 10 ng/mL, Ro-31-8220 1 μM, Go-6983 10 μM
How it was run: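 Cells serum-starved 24 h, then placed in 10% FBS medium with TGF-β (10 ng/mL) and/or test compound for 24 h. Fixed in 70% ethanol overnight at 4°C, RNase-treated (1 mg/ml, 30 min, 37°C), stained with 40 μg/ml PI for 30 min. 5,000 cells per sample analysed by flow cytometry; % G1/S given as mean ± SD of three independent experiments.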

| SMILES | potentiation effect (ΔTR-FRET) compared with the DMSO control [1] [%] | colony area in combination with TGF-β [2] | SMAD3 level in the D351H GST pull-down complex [3] | compound-induced TR-FRET signal for SMAD4^R361H with SMAD3 compared with other R-SMADs [4] | SMAD4^R361H protein half-life compared with DMSO control [5] | SMAD4^R361H protein half-life ([5]; compound-treated) | TGF-β-induced SBE-luc activity [6] | amount of SMAD3 in the SMAD4-R361H immune-complex [7] | sensitivity to TGF-β-induced growth suppression (cell viability) ([8]; SMAD4 R361H cells, with TGF-β 10 ng/mL, Ro-31-8220 1 μM, Go-6983 10 μM) | growth inhibition, compound alone ([8]; SMAD4 WT, null and R361H cells, 1 μM) | increase of Tm (ΔTm) of SMAD4 WT [9] | TGF-β-induced expression of p15, p21, N-cadherin and Vimentin proteins [10] | response to TGF-β in terms of DEGs [11] | sensitivity to TGF-β-induced G1/S cell-cycle arrest [12] |
| --- | --- | --- | --- | --- | --- | --- | --- | --- | --- | --- | --- | --- | --- | --- |
| COc1ccc2c(c1)c(C1=C(c3c[nH]c4ccccc34)C(=O)NC1=O)cn2CCCN(C)C [Go-6983] | > 40 | A similar effect | significantly restored | significantly higher |  |  |  |  |  |  |  |  |  |  |
| Cn1cc(C2=C(c3cn(CCCSC(=N)N)c4ccccc34)C(=O)NC2=O)c2ccccc21 [Ro-31-8220] | > 40 | significantly decreased colony area | significantly restored | significantly higher | no significant difference | about 2 h | restored to a level similar to that of the WT cells | drastically restored | restored the sensitivity | did not result in any significant growth inhibition | but not WT or SMAD3 | significant increase | reestablished to a similar degree to that of WT cells | regained sensitivity |
